Measurements: ChEMBL document CHEMBL1144257, “5-Chloroindoloyl glycine amide inhibitors of glycogen phosphorylase: synthesis, in vitro, in vivo, and X-ray crystallographic characterization” (Bioorg Med Chem Lett, 2005)

Columns and labels:
Mus musculus [1] = experiment: In-vivo minimum effective dose (MED) for reduction of plasma glucose in mouse after 3 hours; assay type: functional; details: read-out: MED
How it was run: (§1)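 Fed diabetic ob/ob mice, oral dosing in neat PEG400, starting at […] and then at successively lower doses. Plasma glucose measured 3h post-dose. Lowering is expressed as percent decrease versus vehicle-treated controls within the same experiment, with significance by unpaired t-test on group mean glucose. MED is the lowest dose giving reduction.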

SK-HEP1 = experiment: Inhibitory concentration against human SK-Hep-1 cells (hepatoma cell line); assay type: functional, cell-based
How it was run: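 SK-HEP-1 cells carrying pre-labeled ¹⁴C-glycogen, with phosphorylase activated by forskolin. Glycogenolysis is the ¹⁴C-glycogen (dpm) difference between basal and forskolin-treated cells. Inhibition is expressed as percent of forskolin-induced glycogenolysis in DMSO controls. IC50 from a 6-point curve (0.1–30μM), triplicate points, mean of ≥2 independent experiments where repeated.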

[2] = target: T1, Glycogen phosphorylase, liver form (Homo sapiens, UniProt P06737); experiment: (§2) Inhibitory concentration against glycogen phosphorylase
T1 sequence (P06737 whole entry): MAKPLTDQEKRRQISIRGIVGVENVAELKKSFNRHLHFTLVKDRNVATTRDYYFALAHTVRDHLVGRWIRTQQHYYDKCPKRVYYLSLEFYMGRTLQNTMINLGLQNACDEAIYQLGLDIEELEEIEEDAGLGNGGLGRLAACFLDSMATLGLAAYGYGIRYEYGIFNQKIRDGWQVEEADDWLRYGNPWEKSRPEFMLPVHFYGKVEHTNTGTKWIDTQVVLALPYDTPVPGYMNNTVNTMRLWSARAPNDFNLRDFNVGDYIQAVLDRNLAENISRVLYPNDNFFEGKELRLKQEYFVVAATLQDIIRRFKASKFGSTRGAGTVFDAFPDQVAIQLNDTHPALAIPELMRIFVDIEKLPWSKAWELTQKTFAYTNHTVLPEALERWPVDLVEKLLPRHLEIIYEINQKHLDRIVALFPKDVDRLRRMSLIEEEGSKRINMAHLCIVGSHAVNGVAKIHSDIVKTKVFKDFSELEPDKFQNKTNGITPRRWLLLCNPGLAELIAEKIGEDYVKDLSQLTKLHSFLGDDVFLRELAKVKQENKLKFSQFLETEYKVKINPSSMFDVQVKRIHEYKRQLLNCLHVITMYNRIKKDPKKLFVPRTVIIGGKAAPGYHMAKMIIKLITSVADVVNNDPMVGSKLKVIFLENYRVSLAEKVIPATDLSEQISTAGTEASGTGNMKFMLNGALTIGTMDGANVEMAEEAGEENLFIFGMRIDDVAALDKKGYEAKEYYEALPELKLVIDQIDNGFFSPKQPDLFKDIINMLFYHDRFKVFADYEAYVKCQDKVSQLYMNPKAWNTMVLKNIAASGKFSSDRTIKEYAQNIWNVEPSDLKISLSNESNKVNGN

Mus musculus [3] = organism: Mus musculus; experiment: Percentage of glucose lowering after 3h at minimum effective dose in mouse; assay type: functional; how it was run: as §1
[4] = target: T1, Glycogen phosphorylase, liver form; experiment: as §2; remark: listed apart in the source
How it was run: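 Recombinant human liver GPa (50ng), run in the glycogen-synthesis direction at 22°C. Compounds added in 14% DMSO before enzyme. Released phosphate read at 620nm with malachite green/molybdate in HCl after 20min. IC50 from triplicate dose-response curves, mean of ≥3 determinations (≥2 if >500 nM).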

Row | SMILES | IC50 (SK-HEP1) [nM] | IC50 [2] [nM] | IC50 [4] [nM] | minimal effective dose (Mus musculus [1]) [mg/kg] | Activity (Mus musculus [3]) [%]
1 | O=C(NCC(=O)N(CCOCCO)C1CCCC1)c1cc2cc(Cl)ccc2[nH]1 | 3800 | 230 | – | > 10 | –
2 | O=C(NCC(=O)N(CCO)C1CCC1)c1cc2cc(Cl)ccc2[nH]1 | 2000 | 130 | – | 25 | 30
3 | CN(C)C(=O)[C@H](O)[C@H](Cc1ccccc1)NC(=O)c1cc2cc(Cl)ccc2[nH]1 | 1500 | – | – | 25 | 32
4 | CN(C(=O)CNC(=O)c1cc2cc(Cl)ccc2[nH]1)C1CCCC1 | 1700 | 55 | – | 10 | 36
5 | O=C(NCC(=O)N(CCOc1ccccc1)C1CCCC1)c1cc2cc(Cl)ccc2[nH]1 | – | – | 1400 | – | –
6 | CC(C)(O)CN(C(=O)CNC(=O)c1cc2cc(Cl)ccc2[nH]1)C1CCCC1 | 1400 | 150 | – | 10 | 30
7 | CC(C)CN(CCO)C(=O)CNC(=O)c1cc2cc(Cl)ccc2[nH]1 | 2500 | 180 | – | 25 | 25
8 | CN(C(=O)CNC(=O)c1cc2cc(Cl)ccc2[nH]1)C1CCCCC1 | 1400 | 150 | – | > 10 | –

Further compounds by falling IC50 (SK-HEP1), results first:

Row | IC50 (SK-HEP1) [nM] | IC50 [2] [nM] | IC50 [4] [nM] | SMILES | minimal effective dose (Mus musculus [1]) [mg/kg] | Activity (Mus musculus [3]) [%]
9 | 1400 | 250 | – | O=C(NCC(=O)N(CCO)C1CCOCC1)c1cc2cc(Cl)ccc2[nH]1 | 5 | 27
10 | 1000 | 120 | – | CCCCN(CCO)C(=O)CNC(=O)c1cc2cc(Cl)ccc2[nH]1 | > 10 | –
11 | 710 | 99 | – | O=C(NCC(=O)N(CCO)C1CCCCC1)c1cc2cc(Cl)ccc2[nH]1 | > 10 | –
12 | 680 | 30 | – | N#CCN(C(=O)CNC(=O)c1cc2cc(Cl)ccc2[nH]1)C1CCCC1 | 10 | 40
13 | 270 | 120 | – | O=C(NCC(=O)N(CCO)c1ccccc1)c1cc2cc(Cl)ccc2[nH]1 | > 10 | –
14 | 140 | 57 | – | O=C(NCC(=O)N(CCO)C1CCCC1)c1cc2cc(Cl)ccc2[nH]1 | 5 | 25
